TAAR1 agonist = human TAAR1 agonists, primary screen, Fluo-8 calcium fluorescence, CHO RD-HGA16 cells; vehicle wells 0%, saturating PEA agonist 100%; Trace amine-associated receptor 1 (Homo sapiens), Q96RJ0; actives 0.99% (n = 360,000); activation, % at 3 µM; AID 624467, 2012;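 active = activation above the mean activation of all test compounds in the run plus 3 SD, cut at about 38% in these data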
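Assay system: CHO-derived RD-HGA16 cells with stable Gα16 and human TAAR1; timing: 17-24 h seeding, 75 min 37 °C dye, 30 min RT; read-out: % activation from peak over basal fluorescence ratio, DMSO-to-PEA scaled; measured by: kinetic Fluo-8 calcium fluorescence; benchmarks: low control DMSO, high control PEA (EC100); doses: 3 µM single concentration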
V1aR counter = agonists of human V1a receptor, primary screen, counter-screen for OXTR agonist project, fluorescence, CHO-V1R cells; Fluo-8 calcium fluorescence, agonist mode; 0% DMSO, 100% 3 nM vasopressin; activation, % at 3 µM; actives 0.25% (n = 320,000); AID 2797, 2010;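 active = activation above the mean activation of all tested compounds plus 3 SD, per screening run, cut at about 20% in these data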;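 note: signal is peak over basal fluorescence ratio across a 100 second FLIPR read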
OXTR potentiate = human OXTR potentiators, primary screen, fluorescence, CHO-OTR cells, Fluo-8 calcium. AID 2445, 2010. actives 0.061% (n = 320,000). activation, % at 3 µM. Oxytocin receptor (Homo sapiens), P30559. Fluo-8 calcium fluorescence, potentiator mode; 0% = oxytocin EC15, 100% = EC100;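 active = activation above that plate's cutoff, the mean activation of tested compounds plus 3 SD, cut at about 6.6% in these data, passing the limit was not always enough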;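 note: 100% uses oxytocin at 75 nM as the full agonist control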
Target sequence (P30559 whole entry, looked up): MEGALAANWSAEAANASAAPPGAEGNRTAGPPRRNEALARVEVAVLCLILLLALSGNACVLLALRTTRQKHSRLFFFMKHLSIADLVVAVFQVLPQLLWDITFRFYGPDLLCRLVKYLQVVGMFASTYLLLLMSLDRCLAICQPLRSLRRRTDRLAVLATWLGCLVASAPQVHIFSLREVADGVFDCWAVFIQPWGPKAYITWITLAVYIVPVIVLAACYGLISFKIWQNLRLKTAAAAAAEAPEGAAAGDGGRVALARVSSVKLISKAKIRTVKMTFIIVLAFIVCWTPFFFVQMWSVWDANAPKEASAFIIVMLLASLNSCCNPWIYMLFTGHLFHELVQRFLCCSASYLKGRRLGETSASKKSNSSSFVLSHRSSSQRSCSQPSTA
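System: human OTR in CHO cells / Also added: sub-maximal oxytocin, roughly EC15 / Control set: EC15 oxytocin low, 75 nM oxytocin high / Schedule: 6 min compound pre-incubation at room temperature, 100 s kinetic read / Compound: single-point 3.0 µM / Replication: singlicate / Technique: Fluo-8 calcium dye fluorescence / Read-out basis: % activation of max/min ratio relative to oxytocin controls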
OXTR ag = human OXTR agonists, primary screen, fluorescence, CHO-OTR cells, Fluo-8 calcium; Fluo-8 calcium fluorescence; normalized: DMSO 0%, oxytocin 100%; actives 0.32% (n = 320,000); Oxytocin receptor (Homo sapiens), P30559; AID 2435, 2010; activation, % at 3 µM;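 active = activation above the mean of all tested compounds plus 3 SD, cutoff set per screening run, cut at about 20% in these data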;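 note: peak over basal fluorescence ratio from a 100 s FLIPR kinetic read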
TAAR1 antagonist = human TAAR1 antagonists, primary screen, Fluo-8 calcium fluorescence, CHO RD-HGA16 cells; antagonist; inhibition, % at 3 µM; actives 1.5% (n = 360,000); AID 624466, 2012;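 active = inhibition above a per-plate cutoff, the mean inhibition of test compounds on that plate plus 3 SD, cut at about 49% in these data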;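 note: 0% = DMSO plus EC80 beta-PEA response and 100% = DMSO alone without agonist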
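Test system: CHO RD-HGA16 cells bearing hTAAR1 | Reagent: β-PEA, EC80 | Compound dosing: 3 µM, single point | Schedule: Dye loading 75 min at 37 °C, then 30 min room temperature | Signal: Calcium fluorescence with Fluo-8 | Evaluation: Percent inhibition of PEA-evoked calcium signal, max/basal emission ratio | Control set: DMSO-only wells and EC80 β-PEA-stimulated wells | Repeats: Singlicate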
OXTR ag confirm = human OXTR agonists, confirmation, fluorescence, CHO-OTR cells, triplicate; Fluo-8 calcium fluorescence, agonist; actives 20% (n = 390); shares compounds with OXTR ag; activation, % at 3 µM;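 active = mean activation above about 20% derived from the earlier single-dose screen, limit read from the data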;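 note: peak over minimum fluorescence ratio per well during a 100 second FLIPR read; 0% = DMSO alone and 100% = oxytocin high control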
V1aR counter 3x = V1a receptor agonists, calcium signal, counter-screen for OXTR agonist project, triplicate, fluorescence, CHO-V1R cells. shares compounds with OXTR ag. Fluo-8 calcium fluorescence. actives 10% (n = 390). activation, % at 3 µM;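 active = mean activation over triplicate exceeds the hit threshold set in the earlier primary screen, cut at about 20% in these data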;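 note: peak over basal fluorescence ratio within a 100 second read; 0% = DMSO alone and 100% = 3 nM vasopressin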
Numbers without * were called inactive; . = no result given; ! = not confirmed by another sample. Most compounds without a hit are left out; they make up all but 2.3% or so of the library.

SMILES	TAAR1 agonist	V1aR counter	OXTR potentiate	OXTR ag	TAAR1 antagonist	OXTR ag confirm	V1aR counter 3x
CCCCCCCCCCOC(=O)Cn1c(COc2cccc(C)c2)[n+](C)c2ccccc21	42*	13	-18	45*	65*	34*	23*
Cc1ccc(-c2cc(NC(=O)c3ccccc3)on2)cc1	21	10	-18	20*	13	7	5
COc1ccc(CN2CCNC(=O)C2CC(=O)N(C)Cc2ccon2)c(OC)c1 (centres undefined)	2	0	-8	0	-1	.	.
N#Cc1cccc(NC(=O)COC(=O)c2cc(S(=O)(=O)Nc3ccccc3Cl)ccc2O)c1	8	15	-10	20*	28	11	11
C=CCN1C(=O)/C(=C/c2ccc(OCC(=O)O)cc2)S/C1=N/c1nccs1	8	0	-2	-2	-8	.	.
CCN(CC)S(=O)(=O)c1ccc(/C=C/C(=O)OCC(=O)Nc2cccnc2Cl)cc1	17	8	-9	8	49*	.	.
O=C(Cn1nnc(N2CCOCC2)n1)NN=Cc1ccccc1Cl	0	.	.	.	5	.	.
CCCc1nc2ccc(Cl)cn2c1Cc1ccccc1	1	.	.	.	-10	.	.
CNc1nc2cc([N+](=O)[O-])c([N+](=O)[O-])cc2nc1NC	16	11	-11	26*	8	23*	16
CCc1nc2ccc(C(=O)NCc3cccs3)cn2c1N(CC)CCOC	-1	.	.	.	-5	.	.
O=C(CCC1CCCN(C(=O)c2cc(F)ccc2F)C1)N1CCN(c2ccccn2)CC1 (centres undefined)	2	.	.	.	7	.	.
CC(C)CC(=O)Nc1nc(-c2ccc(S(=O)(=O)N3CCOCC3)cc2)cs1	9	.	.	.	6	.	.
COc1ccccc1C(=O)NNC(=S)NC(=O)c1ccco1	40*	14	-6	24*	24	3	7
CCOC(=O)c1ccc(NC(=O)CN(c2ccc(C)cc2)S(=O)(=O)c2c(C)n[nH]c2C)cc1	34	7	-20	4	52*	.	.
CCCCCCCCCCOC(=O)Cn1c(COc2ccccc2C)[n+](C)c2ccccc21	.	1	-3	22*	.	15	16
COc1ccc(CC2(CO)CCN(CC3=Cc4cc(Cl)ccc4OC3)CC2)cc1	17	19	-33	23*	11	14	12
CN(CC(=O)Nc1cccc(F)c1)C(=O)c1ccccc1OCC(=O)Nc1cccc(C(F)(F)F)c1	19	5	-19	2	82*	.	.
C[C@@H]1COc2cc(N3CC[C@H](O)C3)ccc2S(=O)(=O)N1	2	.	.	.	-1	.	.
Cc1ccc(C)c(NS(=O)(=O)c2cc(C(=O)Nc3ccccc3-c3ccccc3)ccc2Cl)c1	8	1	-5	0	8	.	.
COC(=O)C1=C(C)N(Cc2ccccc2)C(=NCCc2c[nH]c3ccccc23)N[C@H]1c1cccc(F)c1	29	11	-9	22*	43	7	4
COc1cc(C(=O)N2CCCN(c3nc4cc(C)ccc4cc3C#N)CC2)cc(OC)c1OC	8	1	-12	-2	4	.	.
C=CCN1C(=O)C(Cc2ccccc2Cl)SC1=Nc1ccc(C(=O)O)cc1 (centres undefined)	12	10	-12	21*	-2	8	8
COc1ccc(CCNC(=O)CSc2ccc3nnc(CCNC(=O)c4ccc(C)cc4)n3n2)cc1OC	0	1	-7	-1	2	.	.
O=C(CCl)Nc1ncc(S(=O)(=O)c2ccc([N+](=O)[O-])cc2)s1	3	3	-3	5	-7	.	.
COc1ccc(NC(=O)Nc2ccc(Br)c(C)c2)cc1	9	1	-6	1	36	.	.
SMILES	TAAR1 agonist	V1aR counter	OXTR potentiate	OXTR ag	TAAR1 antagonist	OXTR ag confirm	V1aR counter 3x
CC1(C(=O)Nc2cccc3ncccc23)CCN1C(=O)CCc1ccccc1 (centres undefined)	2	.	.	.	10	.	.
O=c1c2ccccc2ncn1-c1ccc([N+](=O)[O-])cc1[N+](=O)[O-]	12	15	-16	21*	-2	0	1
Cc1cc(-c2nnc(SCC(=O)Nc3ccccc3C(F)(F)F)o2)c(C)n1-c1ccccc1	42*	16	-24	21*	11	24*	11
CCSc1nsc(NC(=O)Nc2cccc(OC)c2)n1	9	13	-25	22*	32	11	11
CCCCCCCCN1C(=O)[C@@H](CC(=O)NCc2cccc(C(F)(F)F)c2)C[C@@]2(C(=O)OC)C1=C[C@H](C(C)(C)C)O[C@@H]2C	0	.	.	.	-30	.	.
O=C(Nc1ncc([N+](=O)[O-])s1)c1cccs1	7	12	-22	21*!	-9	10	11
O=C(NC12CC3CC(CC(C3)C1)C2)c1ccccc1O	8	2	-21	24*	14	-1	2
CCOc1ccccc1NC(=O)CN(c1ccc(C)cc1)S(=O)(=O)c1c(C)n[nH]c1C	10	1	-20	-1	15	.	.
COC(=O)C1=C(C)N(Cc2ccccc2)C(=NCC(C)C)N[C@H]1c1cccc(C(F)(F)F)c1	.	3	-10	14	.	.	.
CCC1(c2ccc(F)cc2)NC(=O)N(CC(=O)Nc2ccc(N3CCCCC3)cc2)C1=O (centres undefined)	60*	15	-18	27*	19	16	14
Cc1cc(OCC(=O)Nc2ccncc2)c(C)cc1Br	16	17	-10	21*	-2	11	10
CCOC(=O)c1cccc(-n2cccc2/C=C2\NC(=O)N(CC(=O)O)C2=O)c1	0	-1	-6	1	7	.	.
CC1=NN(c2ccc(Cl)cc2)C(=O)C1C(c1ccccc1O)c1c(C)[nH]n(-c2ccc(Cl)cc2)c1=O (centres undefined)	.	13	-9	20*	.	0	1
COc1ccc(OC)c(CNC(=O)c2[nH]c(C(F)(F)F)nc2-c2ccccc2)c1	4	.	.	.	-16	.	.
COc1ccc2nc(NC(=O)c3ccccc3O)sc2c1	8	16	-25	20*	9	11	9
Cc1cccc(NC(=O)C2(c3ccc([N+](=O)[O-])cc3)CCCC2)c1	48*	17	-25	22*	0	7	3

Source: PubChem
